Values after ≈ are worked out from the molar mass of the structure shown.
Legend:
Type in all cases: functional
Staphylococcus aureus [1] = assay: Antimicrobial activity against Staphylococcus aureus UFPEDA 01 after 20 hrs by twofold serial dilution technique; settings: UFPEDA 01, 20 h
Summary of the method: (§1)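 Twofold serial dilution MIC in agar plates against Gram-positive strains and multidrug-resistant clinical isolates. Inoculum applied was 10⁵ CFU/plate. Plates with culture medium plus DMSO served as negative control. MIC was read after incubation at 35 °C for 20 h.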

Bacillus subtilis [2] = assay: Antimicrobial activity against Bacillus subtilis UFPEDA 16 after 20 hrs by twofold serial dilution technique; settings: UFPEDA 16, 20 h
Summary of the method: (§2)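 MIC was determined by twofold serial dilution. Bacteria were tested in plates at 10⁵ CFU/plate and read after 20 h. C. albicans was tested in tubes at 10³ CFU/tube and read after 48 h. All incubations were at 35 °C. Medium plus DMSO served as the negative control.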

Micrococcus luteus [3] = assay: Antimicrobial activity against Micrococcus luteus UFPEDA 06 after 20 hrs by twofold serial dilution technique; settings: UFPEDA 06, 20 h; summary of the method: as §2
Enterococcus faecalis [4] = assay: Antimicrobial activity against Enterococcus faecalis UFPEDA 138 after 20 hrs by twofold serial dilution technique; settings: UFPEDA 138, 20 h; summary of the method: as §2
[5] = test system: Mycolicibacterium smegmatis; assay: Antimicrobial activity against Mycobacterium smegmatis UFPEDA 71 after 20 hrs by twofold serial dilution technique; settings: UFPEDA 71, 20 h; summary of the method: as §2
Candida albicans [6] = assay: Antimicrobial activity against Candida albicans UFPEDA 1007 after 48 hrs by twofold serial dilution technique; settings: UFPEDA 1007, 48 h; summary of the method: as §2
Staphylococcus aureus [7] = assay: Antimicrobial activity against multidrug-resistant Staphylococcus aureus H.C. 20981 isolate after 20 hrs by twofold serial dilution technique; settings: H.C. 20981, 20 h; summary of the method: as §1
Staphylococcus aureus [8] = assay: Antimicrobial activity against multidrug-resistant Staphylococcus aureus H.C. 21141 isolate after 20 hrs by twofold serial dilution technique; settings: H.C. 21141, 20 h; summary of the method: as §1
Staphylococcus aureus [9] = assay: Antimicrobial activity against multidrug-resistant Staphylococcus aureus H.C. 21036 isolate after 20 hrs by twofold serial dilution technique; settings: H.C. 21036, 20 h; summary of the method: as §1
Staphylococcus aureus [10] = assay: Antimicrobial activity against multidrug-resistant Staphylococcus aureus H.C. 20489 isolate after 20 hrs by twofold serial dilution technique; settings: H.C. 20489, 20 h; summary of the method: as §1
Staphylococcus aureus [11] = assay: Antimicrobial activity against multidrug-resistant Staphylococcus aureus H.C. 20794 isolate after 20 hrs by twofold serial dilution technique; settings: H.C. 20794, 20 h; summary of the method: as §1
Staphylococcus aureus [12] = assay: Antimicrobial activity against multidrug-resistant Staphylococcus aureus H.C. 20905 isolate after 20 hrs by twofold serial dilution technique; settings: H.C. 20905, 20 h; summary of the method: as §1
Enterococcus faecalis [13] = assay: Antimicrobial activity against multidrug-resistant Enterococcus faecalis H.C. 21752 isolate after 20 hrs by twofold serial dilution technique; settings: H.C. 21752, 20 h; summary of the method: as §1
Enterococcus faecalis [14] = assay: Antimicrobial activity against multidrug-resistant Enterococcus faecalis H.C. 21944 isolate after 20 hrs by twofold serial dilution technique; settings: H.C. 21944, 20 h; summary of the method: as §1
Enterococcus faecalis [15] = assay: Antimicrobial activity against multidrug-resistant Enterococcus faecalis H.C. 24708 isolate after 20 hrs by twofold serial dilution technique; settings: H.C. 24708, 20 h; summary of the method: as §1
Enterococcus faecalis [16] = assay: Antimicrobial activity against multidrug-resistant Enterococcus faecalis H.C. 24962 isolate after 20 hrs by twofold serial dilution technique; settings: H.C. 24962, 20 h; summary of the method: as §1
Staphylococcus [17] = assay: Antimicrobial activity against coagulase-negative Staphylococcus H.A.M. 278 isolate after 20 hrs by twofold serial dilution technique; settings: H.A.M. 278, 20 h; summary of the method: as §2
Staphylococcus [18] = assay: Antimicrobial activity against coagulase-negative Staphylococcus H.A.M. 338 isolate after 20 hrs by twofold serial dilution technique; settings: H.A.M. 338, 20 h; summary of the method: as §2
NCI-H292 [19] = assay: Cytotoxicity against human NCI-H292 cells at 10 ug/mL after 72 hrs by MTT assay; settings: NCI-H292, 72 h, read-out: GI
Summary of the method: (§3)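 MTT antiproliferative assay. Cells were diluted to 10⁵ cells/mL in 96-well plates and preincubated for 24 h at 37 °C in humid 5% CO₂. Compounds or vincristine (reference) were then added. Formazan was dissolved and OD read at 540 nm, compared with medium-only control cells. Run in triplicate.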

NCI-H292 [20] = assay: Cytotoxicity against human NCI-H292 cells at 5 ug/mL after 72 hrs by MTT assay; settings: NCI-H292, 72 h, read-out: GI; summary of the method: as §3
NCI-H292 [21] = assay: Cytotoxicity against human NCI-H292 cells at 2.5 ug/mL after 72 hrs by MTT assay; settings: NCI-H292, 72 h, read-out: GI; summary of the method: as §3
NCI-H292 [22] = assay: Cytotoxicity against human NCI-H292 cells at 1.25 ug/mL after 72 hrs by MTT assay; settings: NCI-H292, 72 h, read-out: GI; summary of the method: as §3
HEp-2 [23] = assay: Cytotoxicity against human Hep2 cells at 10 ug/mL after 72 hrs by MTT assay; settings: HEp-2, 72 h, read-out: GI; summary of the method: as §3
HEp-2 [24] = assay: Cytotoxicity against human Hep2 cells at 5 ug/mL after 72 hrs by MTT assay; settings: HEp-2, 72 h, read-out: GI; summary of the method: as §3
HEp-2 [25] = assay: Cytotoxicity against human Hep2 cells at 2.5 ug/mL after 72 hrs by MTT assay; settings: HEp-2, 72 h, read-out: GI; summary of the method: as §3
HEp-2 [26] = assay: Cytotoxicity against human Hep2 cells at 1.25 ug/mL after 72 hrs by MTT assay; settings: HEp-2, 72 h, read-out: GI; summary of the method: as §3
Serratia marcescens = assay: Antimicrobial activity against Serratia marcescens UFPEDA 398 at 300 ug/disk after 24 hrs by disk diffusion method; settings: UFPEDA 398, 24 h, read-out: IZ
Summary of the method: (§4)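 Preliminary screen by disk diffusion. Paper disks (6 mm) holding 300 µg of compound were placed on agar plates inoculated with a standardized microbial suspension. DMSO-only disks served as negative controls. A mean inhibition zone below 7 mm was scored as no sensitivity. Values are means, n = 3.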

Escherichia coli = assay: Antimicrobial activity against Escherichia coli UFPEDA 224 at 300 ug/disk after 24 hrs by disk diffusion method; settings: UFPEDA 224, 24 h, read-out: IZ; summary of the method: as §4
Staphylococcus aureus [27] = assay: Antimicrobial activity against Staphylococcus aureus UFPEDA 01 at 300 ug/disk after 24 hrs by disk diffusion method; settings: UFPEDA 01, 24 h, read-out: IZ; summary of the method: as §4
Bacillus subtilis [28] = assay: Antimicrobial activity against Bacillus subtilis UFPEDA 16 at 300 ug/disk after 24 hrs by disk diffusion method; settings: UFPEDA 16, 24 h, read-out: IZ; summary of the method: as §4
Micrococcus luteus [29] = assay: Antimicrobial activity against Micrococcus luteus UFPEDA 06 at 300 ug/disk after 24 hrs by disk diffusion method; settings: UFPEDA 06, 24 h, read-out: IZ; summary of the method: as §4
Enterococcus faecalis [30] = assay: Antimicrobial activity against Enterococcus faecalis UFPEDA 138 at 300 ug/disk after 24 hrs by disk diffusion method; settings: UFPEDA 138, 24 h, read-out: IZ; summary of the method: as §4
Pseudomonas aeruginosa = assay: Antimicrobial activity against Pseudomonas aeruginosa UFPEDA 39 at 300 ug/disk after 24 hrs by disk diffusion method; settings: UFPEDA 39, 24 h, read-out: IZ; summary of the method: as §4
[31] = test system: Mycolicibacterium smegmatis; assay: Antimicrobial activity against Mycobacterium smegmatis UFPEDA 71 at 300 ug/disk after 24 hrs by disk diffusion method; settings: UFPEDA 71, 24 h, read-out: IZ; summary of the method: as §4
Candida albicans [32] = assay: Antimicrobial activity against Candida albicans UFPEDA 1007 at 300 ug/disk after 48 hrs by disk diffusion method; settings: UFPEDA 1007, 48 h, read-out: IZ; summary of the method: as §4

Row | Structure (SMILES) | MIC (Staphylococcus aureus [1]) [µg/mL] | MIC (Bacillus subtilis [2]) [µg/mL] | MIC (Micrococcus luteus [3]) [µg/mL] | MIC (Enterococcus faecalis [4]) [µg/mL] | MIC [5] [µg/mL] | MIC (Candida albicans [6]) [µg/mL] | MIC (Staphylococcus aureus [7]) [µg/mL] | MIC (Staphylococcus aureus [8]) [µg/mL] | MIC (Staphylococcus aureus [9]) [µg/mL] | MIC (Staphylococcus aureus [10]) [µg/mL] | MIC (Staphylococcus aureus [11]) [µg/mL] | MIC (Staphylococcus aureus [12]) [µg/mL] | MIC (Enterococcus faecalis [13]) [µg/mL] | MIC (Enterococcus faecalis [14]) [µg/mL] | MIC (Enterococcus faecalis [15]) [µg/mL] | MIC (Enterococcus faecalis [16]) [µg/mL] | MIC (Staphylococcus [17]) [µg/mL] | MIC (Staphylococcus [18]) [µg/mL] | inhibition of growth at 10 µg/mL (NCI-H292 [19]) [%] | inhibition of growth at 5 µg/mL (NCI-H292 [20]) [%] | other results
1 | O=C1NC(=S)/C(=C/c2cccc(Cl)c2)S1 | 2 (≈ 7.82 µM) | 8 (≈ 31.3 µM) | 8 (≈ 31.3 µM) | 8 (≈ 31.3 µM) | 16 (≈ 62.6 µM) | 32 (≈ 125 µM) | 2 (≈ 7.82 µM) | 8 (≈ 31.3 µM) | 2 (≈ 7.82 µM) | 2 (≈ 7.82 µM) | 2 (≈ 7.82 µM) | 2 (≈ 7.82 µM) | 4 (≈ 15.6 µM) | 4 (≈ 15.6 µM) | 4 (≈ 15.6 µM) | 4 (≈ 15.6 µM) | 16 (≈ 62.6 µM) | 2 (≈ 7.82 µM) | 30.9 | 21.6 | inhibition of growth at 2.5 µg/mL (NCI-H292 [21]): 11.2%; inhibition of growth at 1.25 µg/mL (NCI-H292 [22]): 3.35%; inhibition of growth at 10 µg/mL (HEp-2 [23]): 18.8%; inhibition of growth at 5 µg/mL (HEp-2 [24]): 17.6%; inhibition of growth at 2.5 µg/mL (HEp-2 [25]): 5.44%; inhibition of growth at 1.25 µg/mL (HEp-2 [26]): -0.36%; zone of inhibition at 300 µg/disc (Serratia marcescens): < 7 mm; zone of inhibition at 300 µg/disc (Escherichia coli): < 7 mm; zone of inhibition at 300 µg/disc (Staphylococcus aureus [27]): 31 mm; zone of inhibition at 300 µg/disc (Bacillus subtilis [28]): 25 mm; zone of inhibition at 300 µg/disc (Micrococcus luteus [29]): 29 mm; zone of inhibition at 300 µg/disc (Enterococcus faecalis [30]): 22 mm; zone of inhibition at 300 µg/disc (Pseudomonas aeruginosa): < 7 mm; zone of inhibition at 300 µg/disc [31]: 24 mm; zone of inhibition at 300 µg/disc (Candida albicans [32]): 13 mm
2 | O=C1NC(=S)/C(=C/c2ccc(Br)cc2)S1 | 4 (≈ 13.3 µM) | 2 (≈ 6.66 µM) | 8 (≈ 26.6 µM) | 16 (≈ 53.3 µM) | 4 (≈ 13.3 µM) | 32 (≈ 107 µM) | 4 (≈ 13.3 µM) | 4 (≈ 13.3 µM) | 4 (≈ 13.3 µM) | 4 (≈ 13.3 µM) | 2 (≈ 6.66 µM) | 4 (≈ 13.3 µM) | 8 (≈ 26.6 µM) | 8 (≈ 26.6 µM) | 8 (≈ 26.6 µM) | 8 (≈ 26.6 µM) | 4 (≈ 13.3 µM) | 4 (≈ 13.3 µM) | 36.5 | 16.6 | inhibition of growth at 2.5 µg/mL (NCI-H292 [21]): 1.19%; inhibition of growth at 1.25 µg/mL (NCI-H292 [22]): 1.1%; inhibition of growth at 10 µg/mL (HEp-2 [23]): 18.2%; inhibition of growth at 5 µg/mL (HEp-2 [24]): 15.4%; inhibition of growth at 2.5 µg/mL (HEp-2 [25]): -0.36%; inhibition of growth at 1.25 µg/mL (HEp-2 [26]): -3.16%; zone of inhibition at 300 µg/disc (Serratia marcescens): < 7 mm; zone of inhibition at 300 µg/disc (Escherichia coli): < 7 mm; zone of inhibition at 300 µg/disc (Staphylococcus aureus [27]): 23 mm; zone of inhibition at 300 µg/disc (Bacillus subtilis [28]): 18 mm; zone of inhibition at 300 µg/disc (Micrococcus luteus [29]): 21 mm; zone of inhibition at 300 µg/disc (Enterococcus faecalis [30]): 17 mm; zone of inhibition at 300 µg/disc (Pseudomonas aeruginosa): < 7 mm; zone of inhibition at 300 µg/disc [31]: 17 mm; zone of inhibition at 300 µg/disc (Candida albicans [32]): 15 mm

From ChEMBL document CHEMBL1158358, “Synthesis, antimicrobial and cytotoxic activities of some 5-arylidene-4-thioxo-thiazolidine-2-ones” (Eur J Med Chem, 2009)
